# Experimental data published in ChEMBL document CHEMBL1148673, “Peptidomimetic C5a receptor antagonists with hydrophobic substitutions at the C-terminus: increased receptor specificity and in vivo activity” (Bioorg Med Chem Lett, 2006).
# Residues, ends and D or L forms follow the SMILES beside them.
# Molecular target: T1, C5a anaphylatoxin chemotactic receptor 1 (Homo sapiens, UniProt P21730)
# T1 sequence (P21730 whole entry): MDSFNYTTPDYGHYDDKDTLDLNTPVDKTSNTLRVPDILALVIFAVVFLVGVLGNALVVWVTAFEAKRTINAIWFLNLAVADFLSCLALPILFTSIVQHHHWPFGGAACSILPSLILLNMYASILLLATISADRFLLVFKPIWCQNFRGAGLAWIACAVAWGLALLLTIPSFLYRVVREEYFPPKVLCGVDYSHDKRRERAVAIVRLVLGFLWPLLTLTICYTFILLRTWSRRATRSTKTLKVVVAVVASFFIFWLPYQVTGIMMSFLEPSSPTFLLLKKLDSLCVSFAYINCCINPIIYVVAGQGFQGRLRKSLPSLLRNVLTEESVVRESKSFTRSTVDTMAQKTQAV
# Test: Antagonist activity at human C5aR in CD88 transfected RBL cells assessed as inhibition of C5a-induced glucosaminidase release
# Format: functional, cell-based
# Settings: not given
# Summary of the method: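 Functional antagonism read as inhibition of glucosaminidase release stimulated by C5a from RBL cells transfected with CD88 (RBL+); IC50 in µM.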
row,Compound,IC50
1,CCCCCCCC[C@@H]1NC(=O)[C@H](Cc2c[nH]c3ccccc23)NC(=O)[C@@H](CC2CCCCC2)NC(=O)[C@@H]2CCCN2C(=O)[C@@H](NC(=O)[C@H](Cc2ccccc2)NC(C)=O)CCCNC1=O,300 nM
2,CC(=O)N[C@@H](Cc1ccccc1)C(=O)N[C@H]1CCCNC(=O)[C@H](CCCNC(=N)N)NC(=O)[C@H](Cc2c[nH]c3ccccc23)NC(=O)[C@@H](CC2CCCCC2)NC(=O)[C@H](C)NC1=O,25 nM
3,"CC(=O)N[C@@H](Cc1ccccc1)C(=O)N[C@H]1CCCNC(=O)[C@H](CC(C)C)NC(=O)[C@H](Cc2c[nH]c3ccccc23)NC(=O)[C@@H](CC2CCCCC2)NC(=O)[C@@H]2CCCN2C1=O (HELM PEPTIDE1{[ac].F.[Orn].P.[O=C([C@@H](CC1CCCCC1)N[*:1])[*:2]].W.L}$PEPTIDE1,PEPTIDE1,3:R3-7:R2$$$V2.0)",54 nM
4,CC(=O)N[C@@H](Cc1ccccc1)C(=O)N[C@@H](CCCN)C(=O)N1CCC[C@H]1C(=O)N[C@H](CCC(C)C)C(=O)N[C@@H](Cc1ccc(F)cc1)C(=O)N[C@@H](Cc1ccccc1)C(N)=O,71 nM
5,"CCCC[C@H]1NC(=O)[C@H](Cc2c[nH]c3ccccc23)NC(=O)[C@@H](CC2CCCCC2)NC(=O)[C@@H]2CCCN2C(=O)[C@@H](NC(=O)[C@H](Cc2ccccc2)NC(C)=O)CCCNC1=O (HELM PEPTIDE1{[ac].F.[Orn].P.[O=C([C@@H](CC1CCCCC1)N[*:1])[*:2]].W.[CCCC[C@@H](N[*:1])C(=O)[*:2]]}$PEPTIDE1,PEPTIDE1,3:R3-7:R2$$$V2.0)",107 nM
6,CC(=O)N[C@@H](Cc1ccccc1)C(=O)N[C@H]1CCCNC(=O)[C@H](CCC2CCCCC2)NC(=O)[C@H](Cc2c[nH]c3ccccc23)NC(=O)[C@@H](CC2CCCCC2)NC(=O)[C@@H]2CCCN2C1=O,146 nM
7,CC(=O)N[C@@H](Cc1ccccc1)C(=O)N[C@H]1CCCNC(=O)[C@H](CCCNC(=N)N)NC(=O)[C@H](Cc2c[nH]c3ccccc23)NC(=O)[C@@H](C)NC(=O)[C@@H]2CCCN2C1=O,55000 nM
8,"CC(=O)N[C@@H](Cc1ccccc1)C(=O)N[C@H]1CCCNC(=O)[C@H](CCCN=C(N)N)NC(=O)[C@H](C)NC(=O)[C@@H](CC2CCCCC2)NC(=O)[C@@H]2CCCN2C1=O (HELM PEPTIDE1{[ac].F.[Orn].P.[O=C([C@@H](CC1CCCCC1)N[*:1])[*:2]].A.R}$PEPTIDE1,PEPTIDE1,3:R3-7:R2$$$V2.0)",100000 nM
9,"CC(=O)N[C@@H](C)C(=O)N[C@H]1CCCNC(=O)[C@H](CCCN=C(N)N)NC(=O)[C@H](Cc2c[nH]c3ccccc23)NC(=O)[C@@H](CC2CCCCC2)NC(=O)[C@@H]2CCCN2C1=O (HELM PEPTIDE1{[ac].A.[Orn].P.[O=C([C@@H](CC1CCCCC1)N[*:1])[*:2]].W.R}$PEPTIDE1,PEPTIDE1,3:R3-7:R2$$$V2.0)",23000 nM
10,CC(=O)N[C@@H](Cc1ccccc1)C(=O)N[C@H]1CCCNC(=O)[C@H](CCC/N=C(/N)N[N+](=O)[O-])NC(=O)[C@H](Cc2c[nH]c3ccccc23)NC(=O)[C@@H](CC2CCCCC2)NC(=O)[C@@H]2CCCN2C1=O,570 nM
11,"CC(=O)N[C@@H](Cc1ccccc1)C(=O)N[C@H]1CCCNC(=O)[C@H](Cc2cccs2)NC(=O)[C@H](Cc2c[nH]c3ccccc23)NC(=O)[C@@H](CC2CCCCC2)NC(=O)[C@@H]2CCCN2C1=O (HELM PEPTIDE1{[ac].F.[Orn].P.[O=C([C@@H](CC1CCCCC1)N[*:1])[*:2]].W.[O=C([C@H](Cc1cccs1)N[*:1])[*:2]]}$PEPTIDE1,PEPTIDE1,3:R3-7:R2$$$V2.0)",22 nM
12,CC[C@H](C)[C@@H]1NC(=O)[C@H](Cc2c[nH]c3ccccc23)NC(=O)[C@@H](CC2CCCCC2)NC(=O)[C@@H]2CCCN2C(=O)[C@@H](NC(=O)[C@H](Cc2ccccc2)NC(C)=O)CCCNC1=O,50 nM
13,"CC(=O)N[C@@H](Cc1ccccc1)C(=O)N[C@H]1CCCNC(=O)[C@H](CC2CCCCC2)NC(=O)[C@H](Cc2c[nH]c3ccccc23)NC(=O)[C@@H](CC2CCCCC2)NC(=O)[C@@H]2CCCN2C1=O (HELM PEPTIDE1{[ac].F.[Orn].P.[O=C([C@@H](CC1CCCCC1)N[*:1])[*:2]].W.[Cha]}$PEPTIDE1,PEPTIDE1,3:R3-7:R2$$$V2.0)",45 nM
14,CC(=O)N[C@@H](Cc1ccccc1)C(=O)N[C@H]1CCCNC(=O)[C@H](CCCNC(N)=O)NC(=O)[C@H](Cc2c[nH]c3ccccc23)NC(=O)[C@@H](CC2CCCCC2)NC(=O)[C@@H]2CCCN2C1=O,490 nM
15,CC(=O)N[C@@H](Cc1ccccc1)C(=O)N[C@@H](CCCN)C(=O)N1CCC[C@H]1C(=O)N[C@H](CC1CCCCC1)C(=O)N[C@@H](Cc1c[nH]c2ccccc12)C(=O)N[C@@H](CCCN=C(N)N)C(=O)O,535 nM
16,CC(=O)N[C@@H](Cc1ccccc1)C(=O)N[C@@H](CCCN)C(=O)N1CCC[C@H]1C(=O)N[C@H](CC1CCCCC1)C(=O)N[C@@H](Cc1c[nH]c2ccccc12)C(=O)N[C@@H](Cc1ccccc1)C(N)=O (HELM PEPTIDE1{[ac].F.[Orn].P.[O=C([C@@H](CC1CCCCC1)N[*:1])[*:2]].W.F.[am]}$$$$V2.0),31 nM
17,CC(=O)N[C@@H](Cc1ccccc1)C(=O)N[C@@H](CCCN)C(=O)N1CCC[C@H]1C(=O)N[C@H](CCC(C)C)C(=O)N[C@@H](Cc1csc2ccccc12)C(=O)N[C@@H](Cc1ccccc1)C(N)=O,27 nM
18,CC(=O)N[C@@H](Cc1ccccc1)C(=O)N[C@@H](CCCN)C(=O)N1CCC[C@H]1C(=O)N[C@H](CCC(C)C)C(=O)N[C@@H](Cc1c[nH]c2ccccc12)C(=O)N[C@@H](Cc1ccccc1)C(N)=O,63 nM
19,"CC(=O)N[C@@H](Cc1ccccc1)C(=O)N[C@H]1CCCNC(=O)[C@H](Cc2ccccc2)NC(=O)[C@H](Cc2c[nH]c3ccccc23)NC(=O)[C@@H](CC2CCCCC2)NC(=O)[C@@H]2CCCN2C1=O (HELM PEPTIDE1{[ac].F.[Orn].P.[O=C([C@@H](CC1CCCCC1)N[*:1])[*:2]].W.F}$PEPTIDE1,PEPTIDE1,3:R3-7:R2$$$V2.0)",26 nM
20,"CC(=O)N[C@@H](Cc1ccccc1)C(=O)N[C@H]1CCCNC(=O)[C@H](CCC(C)C)NC(=O)[C@H](Cc2c[nH]c3ccccc23)NC(=O)[C@@H](CC2CCCCC2)NC(=O)[C@@H]2CCCN2C1=O (HELM PEPTIDE1{[ac].F.[Orn].P.[O=C([C@@H](CC1CCCCC1)N[*:1])[*:2]].W.[CC(C)CC[C@H](N[*:1])C(=O)[*:2]]}$PEPTIDE1,PEPTIDE1,3:R3-7:R2$$$V2.0)",57 nM
21,"CC(=O)N[C@@H](Cc1ccccc1)C(=O)N[C@H]1CCCNC(=O)[C@H](Cc2ccc3ccccc3c2)NC(=O)[C@H](Cc2c[nH]c3ccccc23)NC(=O)[C@@H](CC2CCCCC2)NC(=O)[C@@H]2CCCN2C1=O (HELM PEPTIDE1{[ac].F.[Orn].P.[O=C([C@@H](CC1CCCCC1)N[*:1])[*:2]].W.[O=C([C@H](Cc1ccc2ccccc2c1)N[*:1])[*:2]]}$PEPTIDE1,PEPTIDE1,3:R3-7:R2$$$V2.0)",76 nM
22,"CC(=O)N[C@@H](Cc1ccccc1)C(=O)N[C@H]1CCCNC(=O)[C@H](C)NC(=O)[C@H](Cc2c[nH]c3ccccc23)NC(=O)[C@@H](CC2CCCCC2)NC(=O)[C@@H]2CCCN2C1=O (HELM PEPTIDE1{[ac].F.[Orn].P.[O=C([C@@H](CC1CCCCC1)N[*:1])[*:2]].W.A}$PEPTIDE1,PEPTIDE1,3:R3-7:R2$$$V2.0)",6900 nM
23,CC(=O)N[C@@H](Cc1ccccc1)C(=O)N[C@H]1CCCNC(=O)[C@H](CCCN)NC(=O)[C@H](Cc2c[nH]c3ccccc23)NC(=O)[C@@H](CC2CCCCC2)NC(=O)[C@@H]2CCCN2C1=O,18 nM
24,CC(=O)N[C@@H](Cc1ccccc1)C(=O)N[C@H]1CCCNC(=O)[C@H](CCCCNC(=N)N)NC(=O)[C@H](Cc2c[nH]c3ccccc23)NC(=O)[C@@H](CC2CCCCC2)NC(=O)[C@@H]2CCCN2C1=O,360 nM
25,"CC(=O)N[C@@H](Cc1ccccc1)C(=O)N[C@H]1CCCNC(=O)[C@H](Cc2cccc3ccccc23)NC(=O)[C@H](Cc2c[nH]c3ccccc23)NC(=O)[C@@H](CC2CCCCC2)NC(=O)[C@@H]2CCCN2C1=O (HELM PEPTIDE1{[ac].F.[Orn].P.[O=C([C@@H](CC1CCCCC1)N[*:1])[*:2]].W.[O=C([C@H](Cc1cccc2ccccc12)N[*:1])[*:2]]}$PEPTIDE1,PEPTIDE1,3:R3-7:R2$$$V2.0)",51 nM
26,"CCC[C@@H]1NC(=O)[C@H](Cc2c[nH]c3ccccc23)NC(=O)[C@@H](CC2CCCCC2)NC(=O)[C@@H]2CCCN2C(=O)[C@@H](NC(=O)[C@H](Cc2ccccc2)NC(C)=O)CCCNC1=O (HELM PEPTIDE1{[ac].F.[Orn].P.[O=C([C@@H](CC1CCCCC1)N[*:1])[*:2]].W.[Nva]}$PEPTIDE1,PEPTIDE1,3:R3-7:R2$$$V2.0)",18 nM
27,"CCCC[C@@H]1NC(=O)[C@H](Cc2c[nH]c3ccccc23)NC(=O)[C@@H](CC2CCCCC2)NC(=O)[C@@H]2CCCN2C(=O)[C@@H](NC(=O)[C@H](Cc2ccccc2)NC(C)=O)CCCNC1=O (HELM PEPTIDE1{[ac].F.[Orn].P.[O=C([C@@H](CC1CCCCC1)N[*:1])[*:2]].W.[Nle]}$PEPTIDE1,PEPTIDE1,3:R3-7:R2$$$V2.0)",25 nM
28,"CC(=O)N[C@@H](Cc1ccccc1)C(=O)N[C@H]1CCCNC(=O)[C@H](C2CCCCC2)NC(=O)[C@H](Cc2c[nH]c3ccccc23)NC(=O)[C@@H](CC2CCCCC2)NC(=O)[C@@H]2CCCN2C1=O (HELM PEPTIDE1{[ac].F.[Orn].P.[O=C([C@@H](CC1CCCCC1)N[*:1])[*:2]].W.[O=C([C@@H](N[*:1])C1CCCCC1)[*:2]]}$PEPTIDE1,PEPTIDE1,3:R3-7:R2$$$V2.0)",38 nM
29,CCCC[C@H](NC(=O)[C@H](Cc1c[nH]c2ccccc12)NC(=O)[C@@H](CC1CCCCC1)NC(=O)[C@@H]1CCCN1C(=O)[C@H](CCCN)NC(=O)[C@H](Cc1ccccc1)NC(C)=O)C(N)=O,463 nM

# Test system: not listed separately
# Test: Stability in human liver microsome after 1 hr
# Format: ADME
# Settings: liver microsomes, read-out: Stability
# Summary of the method: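 Compound incubated with human liver microsomes, 1 h at 37 °C; read-out is % of parent remaining.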
row,Compound,remaining at 1 h
1,CC(=O)N[C@@H](Cc1ccccc1)C(=O)N[C@@H](CCCN)C(=O)N1CCC[C@H]1C(=O)N[C@H](CCC(C)C)C(=O)N[C@@H](Cc1ccc(F)cc1)C(=O)N[C@@H](Cc1ccccc1)C(N)=O,65%
2,CC(=O)N[C@@H](Cc1ccccc1)C(=O)N[C@@H](CCCN)C(=O)N1CCC[C@H]1C(=O)N[C@H](CC1CCCCC1)C(=O)N[C@@H](Cc1c[nH]c2ccccc12)C(=O)N[C@@H](Cc1ccccc1)C(N)=O (HELM PEPTIDE1{[ac].F.[Orn].P.[O=C([C@@H](CC1CCCCC1)N[*:1])[*:2]].W.F.[am]}$$$$V2.0),34%
3,CC(=O)N[C@@H](Cc1ccccc1)C(=O)N[C@@H](CCCN)C(=O)N1CCC[C@H]1C(=O)N[C@H](CCC(C)C)C(=O)N[C@@H](Cc1csc2ccccc12)C(=O)N[C@@H](Cc1ccccc1)C(N)=O,1%
4,CC(=O)N[C@@H](Cc1ccccc1)C(=O)N[C@@H](CCCN)C(=O)N1CCC[C@H]1C(=O)N[C@H](CCC(C)C)C(=O)N[C@@H](Cc1c[nH]c2ccccc12)C(=O)N[C@@H](Cc1ccccc1)C(N)=O,37%
